EC50 data for 42 molecules are collected here from ChEMBL document CHEMBL3046158, “Design, synthesis, and fungicidal activity of macrolactones and macrolactams with a sulfonamide side chain” (J Agric Food Chem, 2008).

The term EC50 denotes the concentration needed to bring the measured effect to its halfway point.

SMILES strings stand for the structures. In brackets after ≈: the same amount, converted by molar mass.

For this experiment, the system named is Rhizoctonia solani. The experiment can be described thus: Fungicidal activity against Rhizoctonia solani assessed as inhibition of mycelium growth by mycelium growth rate test. It counts as functional, organism-based. Summed up:
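Mycelial growth rate test on Rhizoctonia solani. Inhibition rates measured at 100, 50, 25, 12.5 and 6.25 µg/mL.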
In the case of `Cc1ccc(S(=O)(=O)NC2CCCCCCCCCCC(=O)OC(C)CC2)cc1` (configuration not stated), the EC50 turned out to be 57 µg/mL (≈ 135 µM).

Regarding `CC1CCC(NS(=O)(=O)Cc2ccccc2)CCCCCCCCCCC(=O)O1` (configuration not stated), the EC50 stood at 28.2 µg/mL (≈ 66.6 µM).

On to `Cc1ccc(S(=O)(=O)NCCN2CCCCCCCCCCCC2=O)cc1`, for which the EC50 turned out to be 8.8 µg/mL (≈ 22.3 µM). Turning to `Cc1ccc(S(=O)(=O)NC2CCCCCCCCCCC(=O)NCCC2)cc1` (configuration not stated), the EC50 worked out at 13.4 µg/mL (≈ 32.8 µM). The value for `O=C1CCCCCCCCCCC(NS(=O)(=O)c2cccc([N+](=O)[O-])c2)CCCO1` (configuration not stated) was 18.7 µg/mL (≈ 42.4 µM); that for `O=C1CCCCCCCCCCC(NS(=O)(=O)c2cc(Cl)ccc2Cl)CCCO1` (configuration not stated) was 28.4 µg/mL (≈ 61.1 µM); that for `O=C1CCCCCCCCCCC(NS(=O)(=O)c2ccccc2)CCCN1` (configuration not stated) was 55.3 µg/mL (≈ 140 µM).

Regarding `CC1CCC(NS(=O)(=O)c2ccccc2[N+](=O)[O-])CCCCCCCCCCC(=O)O1` (configuration not stated), the EC50 amounted to 93.3 µg/mL (≈ 205 µM). Under `O=C1CCCCCCCCCCC(NS(=O)(=O)c2ccc(Cl)cc2)CCCO1` (configuration not stated) stands 3.3 µg/mL (≈ 7.67 µM); under `CC1CCC(NS(=O)(=O)c2ccc(F)cc2)CCCCCCCCCCC(=O)O1` (configuration not stated), 25.1 µg/mL (≈ 58.7 µM).

Turning to `O=C1CCCCCCCCCCCN1CCNS(=O)(=O)c1cc(Cl)ccc1Cl`, the EC50 was 5.3 µg/mL (≈ 11.8 µM). The value for `O=C1CCCCCCCCCCC(NS(=O)(=O)c2cccs2)CCCO1` (configuration not stated) was 5.1 µg/mL (≈ 12.7 µM); that for `O=C1CCCCCCCCCCCN1CCNS(=O)(=O)c1ccc(Cl)cc1` was 18.7 µg/mL (≈ 45.1 µM); that for `O=C1CCCCCCCCCCC(NS(=O)(=O)c2ccccc2)CCCO1` (configuration not stated) was 2.4 µg/mL (≈ 6.07 µM). On to `O=C1CCCCCCCCCCC(NS(=O)(=O)Cc2ccccc2)CCCN1` (configuration not stated), for which the 50% effective concentration (EC50) is 8.1 µg/mL (≈ 19.8 µM). Under `COC(=O)c1ccccc1S(=O)(=O)NC1CCCCCCCCCCC(=O)OCCC1` (configuration not stated) stands 20.9 µg/mL (≈ 46.1 µM); under `COC(=O)Nc1nc2ccccc2[nH]1` [CARBENDAZIM], 1.5 µg/mL (≈ 7.85 µM); under `CS(=O)(=O)NC1CCCCCCCCCCC(=O)OCCC1` (configuration not stated), 12.2 µg/mL (≈ 36.6 µM). Under `O=C1CCCCCCCCCCC(NS(=O)(=O)c2ccc(F)cc2)CCCN1` (configuration not stated) stands 36.7 µg/mL (≈ 89 µM); under `CC1CCC(NS(=O)(=O)c2cccs2)CCCCCCCCCCC(=O)O1` (configuration not stated), 20.3 µg/mL (≈ 48.8 µM); under `O=C1CCCCCCCCCCC(NS(=O)(=O)c2ccccc2[N+](=O)[O-])CCCN1` (configuration not stated), 21.5 µg/mL (≈ 48.9 µM).

`O=C1CCCCCCCCCCCN1CCNS(=O)(=O)c1cccc([N+](=O)[O-])c1`: the EC50 is 10.7 µg/mL (≈ 25.1 µM). For `O=C1CCCCCCCCCCC(NS(=O)(=O)c2cccc([N+](=O)[O-])c2)CCCN1` (configuration not stated), the EC50 was 27.6 µg/mL (≈ 62.8 µM). The value for `O=C1CCCCCCCCCCC(NS(=O)(=O)c2ccc(Cl)cc2)CCCN1` (configuration not stated) was 19.6 µg/mL (≈ 45.7 µM); that for `O=C1CCCCCCCCCCC(NS(=O)(=O)c2ccc(F)cc2)CCCO1` (configuration not stated) was 4.5 µg/mL (≈ 10.9 µM); that for `O=C1CCCCCCCCCCC(NS(=O)(=O)c2ccccc2[N+](=O)[O-])CCCO1` (configuration not stated) was 22.3 µg/mL (≈ 50.6 µM).

For the molecule `CC1CCC(NS(=O)(=O)c2cccc([N+](=O)[O-])c2)CCCCCCCCCCC(=O)O1` (configuration not stated), the EC50 worked out at 86 µg/mL (≈ 189 µM). As for `O=C1CCCCCCCCCCC(NS(=O)(=O)c2ccccc2Cl)CCCO1` (configuration not stated), the EC50 was 25 µg/mL (≈ 58.1 µM). On to `O=C1CCCCCCCCCCC(NS(=O)(=O)c2cccs2)CCCN1` (configuration not stated), for which the EC50 turned out to be 18.3 µg/mL (≈ 45.7 µM). The value for `O=C1CCCCCCCCCCC(NS(=O)(=O)Cc2ccccc2)CCCO1` (configuration not stated) was 52.4 µg/mL (≈ 128 µM). The value for `CC1CCC(NS(=O)(=O)c2ccc(Cl)cc2)CCCCCCCCCCC(=O)O1` (configuration not stated) was 69.6 µg/mL (≈ 157 µM). With `Cc1ccc(S(=O)(=O)NC2CCCCCCCCCCC(=O)OCCC2)cc1` (configuration not stated), the EC50 was found to be 3.7 µg/mL (≈ 9.03 µM). Turning to `CC1CCC(NS(=O)(=O)c2ccccc2)CCCCCCCCCCC(=O)O1` (configuration not stated), the EC50 turned out to be 51.3 µg/mL (≈ 125 µM).

As to `COC(=O)c1ccccc1S(=O)(=O)NC1CCCCCCCCCCC(=O)OC(C)CC1` (configuration not stated), the EC50 was determined as 53.4 µg/mL (≈ 114 µM). The value for `CC1CCC(NS(=O)(=O)c2cc(Cl)ccc2Cl)CCCCCCCCCCC(=O)O1` (configuration not stated) was 30 µg/mL (≈ 62.7 µM); that for `CC1CCC(NS(C)(=O)=O)CCCCCCCCCCC(=O)O1` (configuration not stated) was 56.4 µg/mL (≈ 162 µM). As to `CS(=O)(=O)NC1CCCCCCCCCCC(=O)NCCC1` (configuration not stated), the EC50 turned out to be 45.1 µg/mL (≈ 136 µM).

Turning to `O=C1CCCCCCCCCCC(NS(=O)(=O)c2ccccc2Cl)CCCN1` (configuration not stated), the EC50 stood at 59.5 µg/mL (≈ 139 µM). Under `O=C1CCCCCCCCCCCN1CCNS(=O)(=O)c1ccccc1` stands 11.6 µg/mL (≈ 30.5 µM). The value for `COC(=O)c1ccccc1S(=O)(=O)NC1CCCCCCCCCCC(=O)NCCC1` (configuration not stated) was 12.8 µg/mL (≈ 28.3 µM); that for `CC1CCC(NS(=O)(=O)c2ccccc2Cl)CCCCCCCCCCC(=O)O1` (configuration not stated) was 37.9 µg/mL (≈ 85.4 µM). The value for `O=C1CCCCCCCCCCC(NS(=O)(=O)c2cc(Cl)ccc2Cl)CCCN1` (configuration not stated) was 30.4 µg/mL (≈ 65.6 µM).
